Apaf-1 inh – inhibitors of human Apaf-1 apoptosome; 330,000 compounds, 0.71% hits; reconstituted apoptosome caspase-3 activity, DEVD-Rh110 fluorescence; AID 489030; O14727; inhibition, % at 20 µM; active means inhibition of at least 40% at 20 µM;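 further: plate controls were DMSO wells for no effect and DEVD-CHO caspase inhibitor wells for full effect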
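Material: reconstituted apoptosome with Apaf-1, cytochrome c, caspase-9, procaspase-3, dATP. Technique: Rh110 fluorescence intensity. Buffer or medium: pH 7.5 Hepes buffer with CHAPS, BSA, DTT. Times: 30 min plus 50 min, RT.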
DNA FID counter – counter-screen for HCV NS3 helicase inhibitors: DNA intercalator displacement; inhibition, % at 7.9 µM; AID 1845; DNA fluorescent intercalator displacement, fluorescence; 290,000 compounds, 0.17% hits; in the data active means inhibition above about 37%;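 further: 0% = vehicle and 100% = reference compound; higher means more ethidium bromide displaced from hairpin DNA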
UBC13 inh – blocks human UBC13 polyubiquitin chain formation. TR-FRET. inhibition, % at 20 µM. 330,000 compounds, 0.47% hits. AID 485273; in the data active means inhibition above about 45%, passing the limit was not always enough
TMEM16A inh – blocks the mouse calcium-activated chloride channel TMEM16A. 310,000 compounds, 1.2% hits. Q8BHY3. HEK293 TMEM16A/YFP iodide influx fluorescence, ionomycin. normalized B-score (activity score, 25-100; higher = stronger inhibition) at 10 µM. AID 588511;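 active means ratio plate-corrected score three or more library SD toward inhibition, starting fluorescence score within five deviations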;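 further: score derived from kinetic fluorescence span divided by baseline fluorescence per well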
TMEM16A act – activators or potentiators of mouse TMEM16A chloride channel; Q8BHY3; HEK293 TMEM16A/YFP-H148Q/I152L, iodide quench fluorescence; active compounds read low; B-score at 10 µM; 340,000 compounds, 0.3% hits;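 active means fluorescence-ratio B-score plate-corrected deviation score at least 3 library SD below zero, with starting fluorescence score within 5 deviations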;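 further: channel opened by trigger with iodide after compound preincubation; score built on the fluorescence ratio of max minus min over baseline; more negative score means more quench and so TMEM16A activation or potentiation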
TMEM16A reconf – reconfirmed blocker of mouse TMEM16A calcium-activated chloride channel; shares compounds with TMEM16A inh; HEK293 TMEM16A/YFP-H148Q, iodide quench fluorescence; ionomycin added to raise cell calcium; AID 652189; inhibition, % at 10 µM; 2,300 compounds, 39% hits;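 active means mean duplicate percent inhibition, scaled so buffer wells are 0 and the reference blocker 100, over three buffer SD above buffer mean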
TMEM16A Ca cntr – alters calcium mobilization in TMEM16A HEK293 cells, counter-screen. shares compounds with TMEM16A inh. TMEM16A/YFP HEK293, Fluo4 calcium mobilization. calcium response (% of ionomycin), % at 10 µM. 2,300 compounds, 2% hits. AID 652231;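 active means duplicate-averaged calcium signal over 20% of the ionomycin maximum, relative to buffer baseline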;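 further: each well's signal is peak minus trough fluorescence divided by its pre-addition baseline; 0% = buffer wells and 100% = ionomycin wells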
YFP-HEK293 quench – acts in parental YFP-HEK293 cells lacking TMEM16A, counter-screen; shares compounds with TMEM16A inh; AID 652233; YFP ratio F(max-min)/F0 at 10 µM; iodide YFP quench, ionomycin; 2,300 tested, under 10 active;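 active means yellow fluorescent protein signal ratio exceeding the buffer control mean by over 5 SD of those controls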;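 further: ratio is mean of duplicate wells from kinetic YFP trace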
ClC-1 inh – selectivity of TMEM16A inhibitors: inhibition of rat ClC-1 chloride channel; shares compounds with TMEM16A inh; CHO ClC-1-YFP, iodide influx fluorescence quench; iodide control reads 0, buffer control 100; ratio percent, % at 10 µM; 2,300 tested, under 10 active;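 active means duplicate-mean ratio percent above the mean of iodide-only control wells, which defines zero, plus 5 of their SD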;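 further: higher percent means stronger block of ClC-1 iodide influx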
The depositor's hits bear a star; i = inactive; . = no result shown. In the library only some 2.4% were active in any assay of this set; here they are far more common.

SMILES	Apaf-1 inh	DNA FID counter	UBC13 inh	TMEM16A inh	TMEM16A act	TMEM16A reconf	TMEM16A Ca cntr	YFP-HEK293 quench	ClC-1 inh
Cc1ccc(NC(=O)NNS(=O)(=O)c2ccc(Br)cc2)cc1	3	0	-2	i	i	.	.	.	.
C=CCSC1=C(C#N)C(c2ccc(OCC)cc2)CC(=O)N1 (stereo not drawn)	1	-4	-7	100*	i	i	i	-1.1	-5
Oc1[nH]c2ccccc2c1N=Nc1ccccc1	10	3	-8	i	i	i	i	-0.97	14
Cc1cccnc1CN1CCN(C(=O)c2cc(COc3ccc4ncccc4c3)on2)CC1	-15	-25	1	25*	i	22%*	i	-1.1	-40
CCC(C)[C@H]1CNCCN1CCc1cccc(F)c1 (stereo partly drawn)	-4	.	8	i	i	.	.	.	.
COc1ccc(CN2CCc3c([nH]c4ccccc34)C2)cc1Br	18	10	-1	100*	i	i	i	-1	-4
COc1ccc(OC)c(NC(=O)CSc2ccc3ccccc3c2)c1	11	-17	-8	100*	i	i	i	-1.1	-13
Cc1ccc(Nc2nc(-c3c(C)nc4ncccn34)cs2)cc1	1	-5	2	i	i	.	.	.	.
O=C(N/N=C/c1ccc(O)cc1)c1ccc(COc2cc(Cl)ccc2Cl)o1	-9	-21	8	25*	-5.6*	i	i	-0.94	-12
Cc1cnc(NC(=O)c2ccc3c(c2)OCCO3)s1	0	.	-2	.	i	.	.	.	.
O=C(Nc1ccc2nc3n(c(=O)c2c1)CCCCC3)C(=O)N1CCN(c2ccc(F)cc2)CC1	7	-12	1	i	i	.	.	.	.
CCOC(=O)c1c(C)c(C(=O)N2CCN(C(=O)c3ccco3)CC2)c(C)n1C	-12	-10	9	100*	i	i	i	-1	0
O=C(COC(=O)c1ccccc1Br)Nc1ccccc1F	9	-6	1	i	i	.	.	.	.
COc1ccc(CNC(=O)c2csc(Cc3ccc(Cl)cc3)n2)cc1	18	-26	4	100*	i	i	i	-1.2	-10
COc1cc2c(cc1OC)CN(C(=O)CSc1ccccc1C)CC2	5	.	3	.	i	.	.	.	.
Cn1c(SCC(=O)Nc2ccc3c(c2)n(C)c(=O)n3C)nnc1-c1ccncc1	6	-12	6	i	i	i	i	-1.2	-2
COCC(C)n1c(C)cc(C(=O)COC(=O)c2oc3ccccc3c2C)c1C (stereo not drawn)	11	-23	14	100*	i	26%*	i	-0.89	-13
CCOC(=O)C1CSC(CC(=O)Nc2ccc(OC(F)(F)F)cc2)C(=O)N1 (stereo not drawn)	-1	-19	0	i	i	.	.	.	.
Cc1ccsc1C=Nc1c(C)n(C)n(-c2ccccc2)c1=O	-12	-3	0	i	i	.	.	.	.
O=C(NCCCc1ccccc1)C(=O)NCC1OCCN1S(=O)(=O)c1ccc(F)cc1 (stereo not drawn)	0	-45	3	25*	i	i	i	-1	-8
CSCCC(NS(=O)(=O)c1ccccc1F)C(=O)NNC(=O)c1csc(N2CCOCC2)n1 (stereo not drawn)	0	.	-6	i	i	.	.	.	.
CCn1c(C)nc2cc(C(=O)N3N=C(CCOC)CC3(O)C(F)(F)F)ccc21 (stereo not drawn)	-24	-16	-2	i	i	.	.	.	.
Cc1nnsc1C(=O)NC1CCCc2c1cnn2-c1ccc(C(C)(C)C)cc1 (stereo not drawn)	15	-29	4	25*	i	20%*	i	-1.2	-14
Cc1ccc(-n2cccc2/C=C2/C(=N)N3C(=NC2=O)SN=C3S(C)(=O)=O)cc1Cl	.	-21	.	i	i	.	.	.	.
O=C(CCCSc1nc2ccccc2[nH]1)N1CCN(c2ccc([N+](=O)[O-])cc2)CC1	4	3	-3	25*	i	20%*	i	-0.98	-11
SMILES	Apaf-1 inh	DNA FID counter	UBC13 inh	TMEM16A inh	TMEM16A act	TMEM16A reconf	TMEM16A Ca cntr	YFP-HEK293 quench	ClC-1 inh
CCC(O)C1CCN(C(=O)c2cc(COc3ccc4ncccc4c3)on2)CC1 (stereo not drawn)	-2	-41	1	100*	i	i	i	-1.1	-20
O=S(=O)(c1ccccc1)N1CCN=C1SCc1c(F)cccc1Cl	16	-11	2	100*	i	i	i	-1	-4
OC[C@H]1O[C@H](OC[C@H]2OC(O)[C@H](O)[C@@H](O)[C@@H]2O)[C@H](O)[C@@H](O)[C@@H]1O (stereo partly drawn)	-10	.	7	i	i	.	.	.	.
Cc1cc(C)c2nc(SC(C)C#N)cc(C)c2c1 (stereo not drawn)	11	-2	4	100*	i	i	i	-1.1	0
CC(O)CNc1nc2c(c(=O)n(C)c(=O)n2C)n1C/C=C/c1ccccc1 (stereo not drawn)	-16	-18	3	i	i	.	.	.	.
COc1ccc(-c2noc(CCC(=O)N3CCN(c4cc(C)ccc4C)CC3)n2)cc1	9	-27	3	100*	i	i	i	-0.94	-4
CCOC(=O)C(C)N1C(=O)S/C(=C\c2ccc(-c3ccccc3C(=O)O)o2)C1=O (stereo not drawn)	12	-15	0	i	i	.	.	.	.
O=C(Nc1ccc(Cl)cc1-c1nc2ccccc2s1)c1ccco1	12	-3	4	i	i	i	i	-0.93	6
N#C/C(=N\Nc1c(Cl)cccc1Cl)C(=O)NN	6	4	-28	25*	i	i	i	-0.87	-12
COc1ccc(/C=C/c2nc(-c3ccccc3O)n[nH]2)cc1OC	-2	0	0	25*	i	i	i	-0.99	-16
Cc1ccc(N/C(N)=N/c2nc(C)cc(C)n2)cc1	-1	-3	11	i	i	.	.	.	.
Clc1c(Cl)c(Cl)c2n[nH]nc2c1Cl	5	-9	-2	100*	i	44%*	i	-0.85	-16
NS(=O)(=O)c1cccc(NC(=O)COC(=O)Cc2n[nH]c(=O)c3ccccc23)c1	0	.	-6	.	i	.	.	.	.
C=CCOc1ccc(/C=C2\SC(=S)N(NS(=O)(=O)c3ccccc3)C2=O)cc1	5	-10	-17	100*	i	88%*	i	-1.1	-48
COc1ccc(/C=C2\SC(=S)N(CC(=O)NC3C=CS(=O)(=O)C3)C2=O)cc1 (stereo not drawn)	6	-24	-13	i	i	.	.	.	.
CCOC(=O)c1sc(NC(=O)c2cccc(S(=O)(=O)N3CCc4ccccc43)c2)c(C#N)c1C	10	-2	21	25*	i	26%*	i	-0.89	-5

High-throughput results as filed in PubChem.
